# Assay results gathered from unrelated publications.
# Each line is one published result; the experiments were not run side by side.
# Organism: Staphylococcus aureus
# Effect on: microbial growth
SMILES,technique,strain,tested at,time,inhibition zone
COc1cc(C=CC(=O)CC(c2ccc(N(C)C)cc2)n2ccnc2)ccc1O (stereo not shown),disc diffusion,ATCC29213,250 µg/mL,,9 mm
CC(=O)C1=C(C)N2NC(C)(c3ccccc3O)N(C(Cc3c[nH]c4ccccc34)C(=O)O)C2=NC1c1ccc(Cl)cc1 (stereo not shown),,ATCC25923,15 µg/mL,24 h,33 mm
Cc1ccc2nc(-n3nc(C)c4c3-c3ccccc3C4=O)sc2c1,well diffusion,NCIM5021,250 µg/mL,,11 mm
CC1(C)S[C@@H]2[C@H](NC(=O)[C@H](N)c3ccc(O)cc3)C(=O)N2[C@H]1C(=O)O,disc diffusion,ATCC29213,250 µg/mL,,9.37 mm
Cc1ccc2nc(-n3nc(CC(C)C)c4c3-c3ccccc3C4=O)sc2c1,well diffusion,NCIM5021,500 µg/mL,,11 mm
CN[C@H](CC(C)C)C(=O)N[C@H]1C(=O)N[C@@H](CC(N)=O)C(=O)N[C@H]2C(=O)N[C@H]3C(=O)N[C@H](C(=O)N[C@H](C(=O)O)c4cc(O)cc(O)c4-c4cc3ccc4O)[C@H](O)c3ccc(c(Cl)c3)Oc3cc2cc(c3O[C@@H]2O[C@H](CO)[C@@H](O)[C@H](O)[C@H]2O[C@H]2C[C@](C)(N)[C@H](O)[C@H](C)O2)Oc2ccc(cc2Cl)[C@H]1O,disc diffusion,ATCC29213,31.2 µg/disc,24 h,18 mm
COc1ccc2nc(-n3nc(CC(C)C)c4c3-c3ccccc3C4=O)sc2c1,well diffusion,NCIM5021,1000 µg/mL,,13 mm
CC(C(=O)O)N1c2nc(-c3ccc(Cl)cc3)c(C#N)c(=O)n2NC1c1ccccc1O (stereo not shown),,ATCC25923,10 µg/mL,24 h,14 mm
CC(C)c1nn(-c2nc3ccc(Br)cc3s2)c2c1C(=O)c1ccccc1-2,well diffusion,NCIM5021,250 µg/mL,,11 mm
COc1cc(C=CC(=O)CC(c2ccc([N+](=O)[O-])cc2)n2ccnc2)ccc1O (stereo not shown),disc diffusion,ATCC29213,250 µg/mL,,6 mm
Cc1ccc2nc(-n3nc(C(C)C)c4c3-c3ccccc3C4=O)sc2c1,well diffusion,NCIM5021,500 µg/mL,,13 mm
N#Cc1c(-c2ccc(Cl)cc2)nc2n(c1=O)NC(c1ccccc1O)N2C(Cc1c[nH]c2ccccc12)C(=O)O (stereo not shown),,ATCC25923,10 µg/mL,24 h,18 mm
O=C(O)c1cn(C2CC2)c2cc(N3CCNCC3)c(F)cc2c1=O,disc diffusion,,100 µg/mL,24 h,24 mm
CC(C(=O)O)N1C2=NC(c3ccc(Cl)cc3)C3=C(OC(C)(C)OC3=O)N2NC1(C)c1ccccc1O (stereo not shown),,ATCC25923,15 µg/mL,24 h,24 mm
CC[C@H]1OC(=O)[C@H](C)[C@@H](O[C@H]2C[C@@](C)(OC)[C@@H](O)[C@H](C)O2)[C@H](C)[C@@H](O[C@@H]2O[C@H](C)C[C@H](N(C)C)[C@H]2O)[C@](C)(O)C[C@@H](C)/C(=N\OCOCCOC)[C@H](C)[C@@H](O)[C@]1(C)O,disc diffusion,ATCC6538,20000 µg/mL,24 h,20 mm
CCOC(=O)C1=C(C)N2NC(c3ccccc3O)N(C(Cc3c[nH]c4ccccc34)C(=O)O)C2=NC1c1ccc(Cl)cc1 (stereo not shown),,ATCC25923,15 µg/mL,24 h,33 mm
COc1cc(C=Cc2cc(-c3ccc(N(C)C)cc3)nc(O)n2)ccc1O,disc diffusion,ATCC29213,250 µg/mL,,6 mm
CC(=O)C1=C(C)N2NC(c3ccccc3O)N(C(Cc3c[nH]c4ccccc34)C(=O)O)C2=NC1c1ccc(Cl)cc1 (stereo not shown),,ATCC25923,10 µg/mL,24 h,19 mm
CC(C)c1nn(-c2nc3ccccc3s2)c2c1C(=O)c1ccccc1-2,well diffusion,NCIM5021,1000 µg/mL,,12 mm
